The results in this text go back to ChEMBL document CHEMBL1133118 (J Med Chem, 2000).

Assay [1] concerns the target T1, Adenosine receptor A3 (Homo sapiens, UniProt P0DMS8).
T1 sequence (P0DMS8 whole entry): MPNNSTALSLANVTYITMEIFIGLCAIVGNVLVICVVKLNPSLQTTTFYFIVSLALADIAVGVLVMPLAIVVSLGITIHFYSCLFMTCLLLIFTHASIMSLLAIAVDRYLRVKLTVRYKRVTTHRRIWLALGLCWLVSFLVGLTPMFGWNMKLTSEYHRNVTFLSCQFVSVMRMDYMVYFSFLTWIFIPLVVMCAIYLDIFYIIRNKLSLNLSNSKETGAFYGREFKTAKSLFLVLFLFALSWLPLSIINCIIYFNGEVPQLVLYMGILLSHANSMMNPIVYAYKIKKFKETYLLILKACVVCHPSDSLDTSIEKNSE
Put plainly: Inhibition of cAMP accumulation in CHO cells expressing human adenosine A3 receptor. In kind it is functional, cell-based.

Assay [2] concerns the target T1, Adenosine receptor A3. The assay is described as follows: biochemical.
Assay [3] addresses T2, Adenosine receptor A3 (Homo sapiens) (UniProt P0DMS8).
T2 sequence (whole entry): T1 sequence (P0DMS8 whole entry)
The assay is described as follows: Percentage of blockade by 1 uM of the inhibition by 100 nM IB-MECA-inhibited cAMP accumulation in CHO cells expressing human adenosine A3 receptor. It counts as functional, cell-based. Put shortly:
(§1)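 CHO cells stably expressing human A3 receptor; membranes in 50 mM Tris HCl, 10 mM MgCl2, 1 mM EDTA pH 7.4 with 5 μM GTP, 0.5 mM […] and 2.0 IU/mL adenosine deaminase. Preincubated 10 min at 37 °C, then IB-MECA (100 nM) and/or antagonist with 1 mM ATP and 10 μM forskolin for 10 min. Boiled 2 min. cAMP read by [3H]cAMP competition with adrenal binding protein.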
(cAMP levels reflect the balance of adenylyl cyclase and phosphodiesterase activity.)

The target in assay [4] is T3, Adenosine receptor A1 (Homo sapiens, UniProt P30542).
T3 sequence (P30542 whole entry): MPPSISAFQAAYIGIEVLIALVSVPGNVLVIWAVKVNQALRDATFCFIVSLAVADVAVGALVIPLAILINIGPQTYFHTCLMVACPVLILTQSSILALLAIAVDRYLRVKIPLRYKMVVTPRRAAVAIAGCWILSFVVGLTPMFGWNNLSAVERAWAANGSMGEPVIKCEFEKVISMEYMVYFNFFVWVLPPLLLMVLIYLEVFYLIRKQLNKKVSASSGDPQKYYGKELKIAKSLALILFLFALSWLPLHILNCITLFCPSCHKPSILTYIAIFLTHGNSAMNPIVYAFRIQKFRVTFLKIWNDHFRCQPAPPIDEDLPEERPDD
The assay is described as follows: Displacement of [3H]DPCPX from human adenosine A1 receptor expressed in CHO cells; range 4.72-6.23. In kind it is cell-based. (Displacement assays read how much labelled ligand stays bound in the presence of the test substance.)

The target in assay [5] is Adenosine receptors; A1 & A3 (Homo sapiens) (UniProt P30542+P0DMS8). The assay is described as follows: Ratio of binding affinity of human A1 receptor to that of human A3 receptor. In kind it is protein assay. Put shortly:
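Ki ratio from displacement in CHO membranes, 6–8 concentrations, n=3-6, filtration counting. A1: 1 nM [3H]DPCPX, 50 μg protein, 120 min at 25 °C, nonspecific with 10 μM CHA. A3: 1 nM [3H]MRE3008-F20, 50 μg protein, Tris/10 mM MgCl2 pH 7.4, 120 min at 4 °C, nonspecific with 1 μM MRE3008-F20.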

Assay [6] has as its target Adenosine receptors; A2b & A3 (Homo sapiens) (UniProt P29275+P0DMS8). The assay is described as follows: Ratio of binding affinity of human A2B receptor to that of human A3 receptor. In kind it is protein assay. Put shortly:
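Ki ratio, n=3-6, 6–8 concentrations. A2B in HEK-293 membranes (20 μg): 40 nM [3H]DPCPX, 50 mM Tris HCl, 10 mM MgCl2, 1 mM EDTA, 0.1 mM benzamidine pH 7.4, 2 IU/mL adenosine deaminase, 60 min at 25 °C, nonspecific with 100 μM NECA. A3 in CHO membranes (50 μg): 1 nM [3H]MRE3008-F20, 120 min at 4 °C.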

The target in assay [7] is T4, Adenosine receptor A2a (Homo sapiens, UniProt P29274). Put plainly: Displacement of [3H]-SCH- 58261 from human adenosine A2A receptor expressed in CHO cells; range 0.65-1.06. In kind it is cell-based. Put shortly:
(§2)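 Membranes from CHO cells stably expressing human A2A receptor, grown in DMEM/F12 without nucleosides, resuspended in 50 mM Tris HCl, 10 mM MgCl2, pH 7.4; 50 μg protein/assay. Competition with [3H]SCH 58261 at 6–8 or more compound concentrations, 60 min at 25 °C; nonspecific binding with 50 μM NECA. Filtration on GF/B filters, scintillation counting; n=3-6.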

In assay [8] the target is T5, Adenosine receptor A2b (Homo sapiens, UniProt P29275).
T5 sequence (P29275 whole entry): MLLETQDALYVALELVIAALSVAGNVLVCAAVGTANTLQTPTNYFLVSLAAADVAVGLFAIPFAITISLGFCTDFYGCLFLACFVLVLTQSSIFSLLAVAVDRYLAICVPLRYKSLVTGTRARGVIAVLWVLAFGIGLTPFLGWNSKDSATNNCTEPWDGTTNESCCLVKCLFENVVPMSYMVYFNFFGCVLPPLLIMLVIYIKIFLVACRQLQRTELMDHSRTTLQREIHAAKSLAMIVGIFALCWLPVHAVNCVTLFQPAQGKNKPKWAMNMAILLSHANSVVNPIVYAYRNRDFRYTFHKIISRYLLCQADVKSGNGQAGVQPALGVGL
Put plainly: Displacement of [3H]-DPCPX from Adenosine A2b receptor expressed in CHO cells; range 8-18. The conditions noted are these: in the assay text read “HEK-293 cells” for “CHO cells”. In kind it is cell-based. Put shortly: (§3)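 Human recombinant A2B receptor was expressed in HEK-293 cell membranes (20 μg protein). Incubated with 40 nM [3H]DPCPX in 50 mM Tris HCl, 10 mM MgCl2, 1 mM EDTA, 0.1 mM benzamidine, pH 7.4, with 2 IU/mL adenosine deaminase, at least 6–8 test concentrations, 60 min, 25 °C. Nonspecific binding was taken with 100 μM NECA; n=3-6.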

The target of assay [9] is T1, Adenosine receptor A3. Put plainly: Displacement of [3H]MRE3008-F20 from human adenosine A3 receptor expressed in CHO cells; range 691-952. In kind it is cell-based.
Assay [10] has as its target T2, Adenosine receptor A3 (Homo sapiens). The assay is described as follows: Percent reversal of 100 nM IB-MECA-inhibited cAMP accumulation in CHO cells expressing human adenosine A3 receptor at 1 uM. It counts as functional, cell-based. Put shortly: as §1
For assay [11], the target named is T3, Adenosine receptor A1. The assay is described as follows: Displacement of [3H]DPCPX from human adenosine A1 receptor expressed in CHO cells; range 1.72-2.36. It counts as cell-based.
The target of assay [12] is T5, Adenosine receptor A2b. Put plainly: Displacement of [3H]-DPCPX from Adenosine A2b receptor expressed in […]; range 7.4-11.3. In kind it is cell-based.
The target of assay [13] is T1, Adenosine receptor A3. Put plainly: Displacement of [3H]MRE3008-F20 from human adenosine A3 receptor expressed in CHO cells; range 664-738. It counts as cell-based.
Assay [14] has as its target T5, Adenosine receptor A2b. The assay is described as follows: Displacement of [3H]DPCPX from Adenosine A2b receptor expressed in […]; range 107-210. In kind it is cell-based.
Assay [15] addresses T1, Adenosine receptor A3. Put plainly: Displacement of [3H]MRE3008-F20 from human adenosine A3 receptor expressed in CHO cells; range 1.42-1.79. In kind it is cell-based.
Assay [16] has as its target T1, Adenosine receptor A3. The assay is described as follows: Inhibition of cAMP accumulation in CHO cells expressing human adenosine A3 receptor; range 10.8-21.5. It counts as functional, cell-based.
Assay [17] concerns the target T2, Adenosine receptor A3 (Homo sapiens). The conditions noted are these: CHO, 1 uM.
The target of assay [18] is T4, Adenosine receptor A2a. The assay is described as follows: Displacement of [3H]-SCH- 58261 from human adenosine A2A receptor expressed in CHO cells; range 160-210. In kind it is cell-based. Put shortly: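 CHO membranes expressing human A2A receptor (50 μg protein) in 50 mM Tris HCl, 10 mM MgCl2, pH 7.4, competed against [3H]SCH 58261. At least 6–8 test concentrations were used, with 60 min incubation at 25 °C. Nonspecific binding defined by 50 μM NECA; n=3-6.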

The target in assay [19] is T5, Adenosine receptor A2b. Put plainly: Displacement of [3H]DPCPX from Adenosine A2b receptor expressed in […]; range 55-68. It counts as cell-based. Put shortly: as §3
Assay [20] deals with T4, Adenosine receptor A2a. The assay is described as follows: Displacement of [3H]-SCH- 58261 from human adenosine A2A receptor expressed in CHO cells; range 85-164. It counts as cell-based. Put shortly:
as §2

Assay [21] deals with T1, Adenosine receptor A3. The assay is described as follows: Displacement of [3H]MRE3008-F20 from human adenosine A3 receptor expressed in CHO cells; range 33-48. In kind it is cell-based.
The target in assay [22] is T2, Adenosine receptor A3 (Homo sapiens). Conditions: CHO, 1 uM. This is another data set of the same source.
Assay [23] deals with T3, Adenosine receptor A1. Put plainly: Displacement of [3H]DPCPX from human adenosine A1 receptor expressed in CHO cells; range 83-120. It counts as cell-based.

Molecules are shown by their SMILES.

T4 sequence (P29274 whole entry): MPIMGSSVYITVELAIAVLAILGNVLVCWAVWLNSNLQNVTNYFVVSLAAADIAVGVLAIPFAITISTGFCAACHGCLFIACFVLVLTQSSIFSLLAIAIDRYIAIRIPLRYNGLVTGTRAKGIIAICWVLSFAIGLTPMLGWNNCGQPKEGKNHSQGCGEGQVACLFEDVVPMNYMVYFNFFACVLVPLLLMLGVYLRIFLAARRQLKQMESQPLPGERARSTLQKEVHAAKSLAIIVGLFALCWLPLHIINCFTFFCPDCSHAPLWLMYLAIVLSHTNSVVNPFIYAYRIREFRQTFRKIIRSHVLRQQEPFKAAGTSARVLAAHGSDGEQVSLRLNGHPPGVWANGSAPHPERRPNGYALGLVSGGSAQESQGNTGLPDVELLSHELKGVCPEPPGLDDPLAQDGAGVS

By IC50 is commonly meant the midpoint of a concentration-inhibition curve. The Ki is the equilibrium dissociation constant of an inhibitor or competing ligand from its target. What is called inhibition is the share of the control response that was lost under treatment. As to `Nc1nc2ccc(Cl)cc2c2nc(-c3ccco3)nn12` [CGS-15943], the IC50 in [1] came out at 406 nM. This molecule also showed a Ki in assay [2] of 85 nM. This molecule also displayed an inhibition in assay [3] of 30%.
As for `CC(C)=CCn1cc2c(nc(N)n3nc(-c4ccco4)nc23)n1`, the Ki was found to be 5.42 nM in assay [4], 0.8 nM in assay [7], 12 nM in assay [8] and 811 nM in assay [9]. The Ratio in [5] turned out to be 0.006; in [6], 0.014. This molecule yielded an inhibition in assay [3] of 12%.
Take `CC(C)CCn1cc2c(nc(N)n3nc(-c4ccco4)nc23)n1`: the inhibition in assay [10] amounted to 14%. In addition, the Ki worked out at 2 nM in assay [11], 9.1 nM in [12] and 700 nM in [13]. The results for the Ratio in assay [5] and in assay [6] were 0.002 and 0.013, respectively.
For `CCn1cc2c(nc(NC(=O)Nc3cccc(Cl)c3)n3nc(-c4ccco4)nc23)n1`, the Ki is 150 nM in assay [14], 1.6 nM in assay [15] and 180 nM in [18]. For the same molecule, the results for the Ratio in assay [5] and in assay [6] were 155 and 93.7, respectively. This molecule showed an IC50 in [16] of 14.8 nM. The molecule also returned an inhibition in [17] of 68%.
Regarding `CC(C)CCn1cc2c(nc(NC(=O)Nc3cccc(Cl)c3)n3nc(-c4ccco4)nc23)n1`, the inhibition constant (Ki) in [19] is 61 nM; in assay [20], 115 nM; in assay [21], 40 nM; in [23], 100 nM. The Ratio in [5] stood at 2.5; in assay [6] it was 1.5. In assay [22], this molecule returned an inhibition of 45%.
